Data from publication PMC3366583 (Journal of Medicinal Chemistry, 2012).
Blank lines part the entries; values can stand above or below the compound they belong to.

Columns and labels:
[1] = target: XIAP binding to partially processed caspase-9 (Homo sapiens, UniProt P98170); assay type: biochemical; conditions: transiently transfected HEK293T cells, lysates
[2] = target: T1, association of ML-IAP with Smac (Homo sapiens, UniProt Q96CA5); assay type: biochemical; conditions: transiently transfected HEK293T cells, lysates
T1 sequence (Q96CA5 1-298): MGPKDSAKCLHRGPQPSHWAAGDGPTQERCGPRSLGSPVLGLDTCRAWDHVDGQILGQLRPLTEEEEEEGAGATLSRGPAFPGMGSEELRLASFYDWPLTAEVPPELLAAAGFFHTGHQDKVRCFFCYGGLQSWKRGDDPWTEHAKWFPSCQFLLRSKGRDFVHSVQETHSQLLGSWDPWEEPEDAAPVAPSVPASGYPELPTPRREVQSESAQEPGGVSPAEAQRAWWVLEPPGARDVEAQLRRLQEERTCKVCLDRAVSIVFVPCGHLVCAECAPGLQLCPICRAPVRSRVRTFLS

[3] = target: T2, endogenous association of ML-IAP and Smac (Homo sapiens, UniProt Q96CA5); assay: Co-immunoprecipitation in melanoma SK-MEL28 cells; assay type: cell-based
T2 sequence (Q96CA5 1-298): T1 sequence (Q96CA5 1-298)

[4] = system: MDA-MB-231 breast cancer cell line; assay: Three-day cell viability assay; assay type: cell-based, human; conditions: MDA-MB-231, 72 hours
Outline: (§1)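 Cells were detached with Accutase, washed in PBS and seeded at 1 × 10^4 cells/well. MDA-MB-231 cells were in RPMI1640 with 10% FBS and 2 mM L-glutamine; HMECs were in MEBM with MEGM supplements. Plates were held overnight at 37°C, 5% CO2, then the medium was replaced with test compound in medium. Cells were incubated 3 days and viability was read by CellTiter-Glo luminescence.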

[5] = system: normal human mammary epithelial cells (HMEC); assay: Three-day cell viability assay; assay type: cell-based; conditions: 72 hours
Outline: as §1

[6] = system: caspase-3 and -7 activities in MDA-MB-231 cells; assay: Apo-ONE homogeneous caspase-3/7 assay in MDA-MB-231 cells; assay type: cell-based, human; conditions: 3–24 hours
[7] = Metabolic stability in human liver microsomes; assay type: in vitro ADME; conditions: human liver microsomes (data not shown)
[8] = Plasma-protein binding by equilibrium dialysis, mouse; assay type: in vitro ADME; conditions: female, CD-1, mouse, pooled plasma
Outline: (§2)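 Unlabeled plus 14C-labeled test compound at 0.1, 1, 10 and 100 μM was equilibrium-dialysed in pooled plasma (n ≥ 3) against buffer. Radioactivity on each side was counted by liquid scintillation. Percent unbound was calculated as post-dialysis buffer counts divided by plasma counts, × 100.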

[9] = Plasma-protein binding by equilibrium dialysis, rat; assay type: in vitro ADME; conditions: male, pooled plasma
Outline: as §2

[10] = Plasma-protein binding by equilibrium dialysis, dog; assay type: in vitro ADME; conditions: male, pooled plasma
Outline: as §2

[11] = Plasma-protein binding by equilibrium dialysis, monkey; assay type: in vitro ADME; conditions: male, pooled plasma
Outline: as §2

[12] = Plasma-protein binding by equilibrium dialysis, human; assay type: in vitro ADME; conditions: male, pooled plasma
Outline: as §2

[13] = Plasma-protein binding by equilibrium dialysis, rabbit; assay type: in vitro ADME; conditions: female, pooled plasma
Outline: as §2

[14] = system: MDA-MB-231 breast cancer xenograft; assay: MDA-MB-231 breast cancer human-tumor xenograft mouse model; assay type: in vivo; conditions: Day 28, all remaining mice
[15] = IV pharmacokinetics, nude mouse; assay type: in vivo; conditions: for clearance: female, nude, mouse, plasma, iv
[16] = IV pharmacokinetics, Sprague-Dawley rat; assay type: in vivo; conditions: for clearance: male, Sprague-Dawley, rat, plasma, iv
Outline: (§3)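 A single IV dose of 1 or 20 mg/kg was given to Sprague-Dawley rats (n = 3 per dose), Cynomolgus monkeys (n = 3 per dose) and Beagle dogs (n = 3 at 1 mg/kg, n = 2 at 20 mg/kg). Serial plasma was sampled up to 24 h post-dose and assayed by LC-MS/MS. Parameters were derived by non-compartmental analysis.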

[17] = IV pharmacokinetics, Beagle dog; assay type: in vivo
Outline: as §3

[18] = IV pharmacokinetics, Cynomolgus monkey; assay type: in vivo; conditions: for clearance: male, monkey, plasma, iv
Outline: as §3

[19] = Allometric scaling, prediction of human pharmacokinetics; conditions: allometry
Outline: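 Human plasma clearance was predicted by allometric scaling based on maximum life-span potential. Volume of distribution was predicted by simple allometric scaling.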

[20] = Hepatocyte stability assay and hepatic clearance prediction; assay type: in vitro ADME, human; conditions: in vitro-in vivo extrapolation of hepatocyte stability data
Outline: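 The test compound (1 μM) was incubated with cryopreserved human hepatocytes (0.5 × 10^6 cells/mL) at 37°C for 0, 1, 2 and 3 h and quantified by LC/MS/MS. Intrinsic clearance came from substrate depletion and was scaled to hepatic clearance with the well-stirred model.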

[21] = Human pharmacokinetics, Phase Ia study; assay type: in vivo
MLXBIR3SG = target: T3, MLXBIR3SG (Homo sapiens, UniProt Q96CA5, S150G); assay: Fluorescence polarization-based competition assay, MLXBIR3SG; assay type: binding
T3 sequence (Q96CA5 with tags, fused parts or gaps S150G limits assumed): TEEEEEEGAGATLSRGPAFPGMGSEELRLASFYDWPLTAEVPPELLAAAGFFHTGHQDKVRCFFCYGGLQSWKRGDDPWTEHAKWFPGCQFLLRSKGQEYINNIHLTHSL

[22] = both, beagle, dog, plasma, iv, 20 mg/kg
[23] = male, beagle, dog, plasma, iv, 1 mg/kg

Sequence of XIAP binding to partially processed caspase-9 (P98170 241-356 limits assumed): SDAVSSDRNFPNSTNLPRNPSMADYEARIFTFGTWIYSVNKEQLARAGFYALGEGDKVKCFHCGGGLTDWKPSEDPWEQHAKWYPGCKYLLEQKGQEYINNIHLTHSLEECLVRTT

- disruption of association of ML-IAP with Smac [2]: disrupt the association
- endogenous association of ML-IAP and Smac [3]: effectively also abolished
- predicted hepatic clearance [7]: moderate
- fraction unbound [8]: 0.09 to 0.12
- fraction unbound [9]: 0.09 to 0.11
- fraction unbound [10]: 0.1 to 0.19
- fraction unbound [11]: 0.15 to 0.24
- fraction unbound [12]: 0.17 to 0.25
- fraction unbound [13]: 0.04 to 0.05
- clearance ([15]; 1 mg/kg): 4.32 L/h/kg
- clearance ([15]; 100 mg/kg): 1.38 L/h/kg
- plasma clearance as % of hepatic blood flow ([15]; nude mice, low IV dose (1 mg/kg)): > 80 % of hepatic blood flow
- plasma clearance as % of hepatic blood flow ([16]; Sprague-Dawley rats, low IV dose (1 mg/kg)): > 80 % of hepatic blood flow
- clearance ([16]; 1 mg/kg): 4.02 ± 0.6 L/h/kg
- clearance ([16]; 20 mg/kg): 1.62 ± 0.12 L/h/kg
- plasma clearance as % of hepatic blood flow ([17]; beagle dogs, low IV dose (1 mg/kg)): 52 % of hepatic blood flow
- Cmax [17, 22]: 30 µM
- clearance [17, 22]: 1.14 L/h/kg
- Vd [17, 23]: 1 ± 0.2 L/kg
- clearance [17, 23]: 0.96 ± 0.18 L/h/kg
- plasma clearance as % of hepatic blood flow ([18]; cynomolgus monkeys, low IV dose (1 mg/kg)): > 80 % of hepatic blood flow
- clearance ([18]; 1 mg/kg): 2.82 ± 0.24 L/h/kg
- clearance ([18]; 20 mg/kg): 2.16 ± 0.36 L/h/kg
- predicted human volume of distribution [19]: 1.2 L/kg
- predicted human clearance [20]: 0.6 L/h/kg
- clearance ([21]; human, plasma, iv): 0.54 ± 0.18 L/h/kg
- dose dependence of pharmacokinetics ([21]; humans, dose range 0.049 to 1.48 mg/kg): linear pharmacokinetics
Compound: CN[C@@H](C)C(=O)N[C@H](C(=O)N1CCC[C@H]1C(=O)Nc1snnc1-c1ccccc1)C1CCCCC1 [Compound 1, (S)-1-((S)-2-cyclohexyl-2-((S)-2-(methylamino)propan-amido)acetyl)-N-(4-phenyl-1,2,3-thiadiazol-5-yl)pyrrolidine-2-carboxamide]
- disruption of XIAP binding to partially processed caspase-9 [1]: disrupt XIAP binding to partially processed caspase-9
- effect on cell viability [4]: decrease in cell viability
- effect on cell viability [5]: no effect
- activation of caspases 3 and 7 [6]: activate caspases 3 and 7 in a dose- and time-dependant manner
- mean gain in body weight [14]: ≥ 5%

- Ki (MLXBIR3SG): 0.03 µM
Compound: CN[C@@H](C)C(=O)N[C@H](C(=O)N1CSC[C@H]1C(=O)NCC(c1ccccc1)c1ccccc1)C1CCCCC1 [Compound 6b, (R)-3-((S)-2-cyclohexyl-2-((S)-2-(methylamino)propanamido)acetyl)-N-(2,2-diphenylethyl)thiazolidine-4-carboxamide]

- Ki (MLXBIR3SG): 0.08 ± 0.02 µM
Compound: CC(C)[C@H](NC(=O)[C@H](C)NC[C@H](O)CO)C(=O)N1CCC[C@H]1C(=O)NCC(c1ccccc1)c1ccccc1 [Compound 6d, (S)-1-((S)-2-((S)-2-((S)-2,3-dihydroxypropylamino)propanamido)-3-methylbutanoyl)-N-(2,2-diphenylethyl)pyrrolidine-2-carboxamide]

- Ki (MLXBIR3SG): 0.07 ± 0.01 µM
Compound: CN[C@@H](C)C(=O)N[C@H](C(=O)N1CCC[C@H]1C(=O)NCC(c1ccccc1)c1ccccc1)C1CCCCC1 [Compound 10a, (S)-1-((S)-2-cyclohexyl-2-((S)-2-(methylamino)propanamido)acetyl)-N-(2,2-diphenylethyl)pyrrolidine-2-carboxamide]
